According to ChEMBL document CHEMBL1150651, “Cholestane glycosides from the bulbs of Ornithogalum thyrsoides and their cytotoxic activity against HL-60 leukemia cells” (J Nat Prod, 2002):
≈ marks a conversion by molar mass, not a printed value.

System: HL-60
Experiment: Cytotoxicity against human HL60 cells after 72 hrs by MTT assay
Format: functional, cell-based
Settings: HL-60, 72 h
Method in brief: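 HL-60 cells (JCRB 0085) grown in RPMI 1640 with heat-inactivated 10% FBS, L-glutamine, penicillin and streptomycin. Seeded at 4 × 10^4 cells/mL and preincubated 24 h at 37 °C in 5% CO2. Sample added in EtOH-H2O (1:1) at final 0.00001-10 µg/mL; vehicle in control wells. After 72 h, MTT (5 mg/mL in PBS) added for 4 h. Formazan dissolved in DMSO, absorbance read at 550 nm.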

`COc1ccc(C(=O)O[C@H]2[C@H](O[C@@H]3[C@@H](OC(C)=O)[C@H](O[C@H]4C[C@H]5[C@@H]6CC=C7C[C@@H](O[C@@H]8O[C@H](CO)[C@@H](O)[C@H](O)[C@H]8O)CC[C@]7(C)[C@H]6CC[C@]5(C)[C@@]4(O)[C@H](C)C(=O)CCC(C)C)OC[C@@H]3O)OC[C@@H](O)[C@@H]2O)cc1OC` and `COc1cc(C(=O)O[C@H]2[C@H](O[C@@H]3[C@@H](OC(C)=O)[C@H](O[C@H]4C[C@H]5[C@@H]6CC=C7C[C@@H](O[C@@H]8O[C@H](CO)[C@@H](O)[C@H](O)[C@H]8O)CC[C@]7(C)[C@H]6CC[C@]5(C)[C@@]4(O)[C@H](C)C(=O)CCC(C)C)OC[C@@H]3O)OC[C@@H](O)[C@@H]2O)cc(OC)c1OC` are within 1.5-fold of each other in IC50: 0.00013 µg/mL (≈ 0.000122 µM) for the first, 0.00016 µg/mL (≈ 0.000146 µM) for the second.

First: CC(=O)O[C@H]1[C@H](O[C@H]2C[C@H]3[C@@H]4CC=C5C[C@@H](O[C@@H]6O[C@H](CO)[C@@H](O)[C@H](O)[C@H]6O)CC[C@]5(C)[C@H]4CC[C@]3(C)[C@@]2(O)[C@H](C)C(=O)CCC(C)C)OC[C@H](O)[C@@H]1O[C@@H]1OC[C@@H](O)[C@H](O)[C@H]1O
Second: CC(=O)O[C@H]1[C@H](O[C@H]2C[C@H]3[C@@H]4CC=C5C[C@@H](O[C@@H]6O[C@H](CO[C@@H]7O[C@H](CO)[C@@H](O)[C@H](O)[C@H]7O)[C@@H](O)[C@H](O)[C@H]6O)CC[C@]5(C)[C@H]4CC[C@]3(C)[C@@]2(O)[C@H](C)C(=O)CCC(C)C)OC[C@H](O)[C@@H]1O[C@@H]1OC[C@@H](O)[C@H](O)[C@H]1O
The IC50 of the first is lower: 0.013 µg/mL (≈ 0.0144 µM) for the first, over 10 µg/mL for the second.

`COc1cc(C(=O)O[C@H]2[C@H](O[C@@H]3[C@@H](OC(C)=O)[C@H](O[C@H]4C[C@H]5[C@@H]6CC=C7C[C@@H](O[C@@H]8O[C@H](CO[C@@H]9O[C@H](CO)[C@@H](O)[C@H](O)[C@H]9O)[C@@H](O)[C@H](O)[C@H]8O)CC[C@]7(C)[C@H]6CC[C@]5(C)[C@@]4(O)[C@H](C)C(=O)CCC(C)C)OC[C@@H]3O)OC[C@@H](O)[C@@H]2O)cc(OC)c1OC` and `COc1ccc(C(=O)O[C@H]2[C@H](O[C@@H]3[C@@H](OC(C)=O)[C@H](O[C@H]4C[C@H]5[C@@H]6CC=C7C[C@@H](O[C@@H]8O[C@H](CO[C@@H]9O[C@H](CO)[C@@H](O)[C@H](O)[C@H]9O)[C@@H](O)[C@H](O)[C@H]8O)CC[C@]7(C)[C@H]6CC[C@]5(C)[C@@]4(O)[C@H](C)C(=O)CCC(C)C)OC[C@@H]3O)OC[C@@H](O)[C@@H]2O)cc1OC` are within 1.5-fold of each other in IC50: 0.7 µg/mL (≈ 0.557 µM) for the first, 0.81 µg/mL (≈ 0.66 µM) for the second.

`CC(C)CCC(=O)[C@@H](C)[C@@]1(O)[C@@H](O[C@@H]2OC[C@H](O)[C@H](O)[C@H]2O)C[C@H]2[C@@H]3CC=C4C[C@@H](O[C@@H]5O[C@H](CO)[C@@H](O)[C@H](O)[C@H]5O)CC[C@]4(C)[C@H]3CC[C@@]21C` was tested, and the IC50 was 0.12 µg/mL (≈ 0.165 µM).
